≈ marks a conversion by molar mass, not a printed value.
Legend:
Format in all cases: functional
[1] = tested on: Mycobacterium tuberculosis; experiment: Antimycobacterial activity against streptomycin and isoniazid-resistant Mycobacterium tuberculosis CIBIN 675 isolates
Outline: (§1)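 Modified microplate Alamar Blue assay (MABA). Inoculum came from a log-phase culture matched to McFarland 1, diluted 1:50 in Middlebrook 7H9 to 6 × 10^6 CFU/mL, and prepared just before inoculation.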

[2] = tested on: Mycobacterium tuberculosis; experiment: Antimycobacterial activity against streptomycin, isoniazid, rifampicin, pyrazinamide-resistant Mycobacterium tuberculosis CIBIN 234 isolates; outline: as §1
[3] = tested on: Mycobacterium tuberculosis; experiment: Antimycobacterial activity against streptomycin, isoniazid, ethambutol-resistant Mycobacterium tuberculosis CIBIN 112 isolates; outline: as §1

| SMILES | MIC [1] | MIC [2] [µM] | MIC [3] [µM] |
| --- | --- | --- | --- |
| CCCCCCCCCCCCCCCCCc1nnc(-c2ccncc2)o1 | 10.4 µM | 20.8 (≈ 8 µg/mL) | 2.59 (≈ 0.999 µg/mL) |
| CCCCCCCCCCCCCCCc1nnc(-c2ccncc2)o1 | 11.2 µM | 22.4 (≈ 8 µg/mL) | 2.8 (≈ 1 µg/mL) |
| Cc1nnc(-c2ccncc2)o1 | 49.7 µM | 49.7 (≈ 8.01 µg/mL) | 49.7 (≈ 8.01 µg/mL) |
| O=[N+]([O-])c1cc(-c2nnc(-c3ccncc3)o2)cc([N+](=O)[O-])c1 | 25.5 µM | 25.5 (≈ 8 µg/mL) | 12.8 (≈ 4 µg/mL) |
| FC(F)(F)c1nnc(-c2ccncc2)o1 | 37.2 µM | 37.2 (≈ 8.01 µg/mL) | 37.2 (≈ 8.01 µg/mL) |
| NNC(=O)c1ccncc1 [ISONIAZID] | 29.2 µM | 58.4 (≈ 8.01 µg/mL) | 29.2 (≈ 4 µg/mL) |
| CN[C@@H]1[C@H](O[C@H]2[C@H](O[C@H]3[C@H](O)[C@@H](O)[C@H](N=C(N)N)[C@@H](O)[C@@H]3N=C(N)N)O[C@@H](C)[C@]2(O)C=O)O[C@@H](CO)[C@H](O)[C@H]1O (stereo in doubt) [STREPTOMYCIN] | 6.87 µM | 55 (≈ 32 µg/mL) | 55 (≈ 32 µg/mL) |
| c1ccc(-c2nnc(-c3ccncc3)o2)cc1 | 35.9 µg/mL | 35.9 (≈ 8.01 µg/mL) | 35.9 (≈ 8.01 µg/mL) |
| O=[N+]([O-])c1ccc(-c2nnc(-c3ccncc3)o2)cc1 | 29.9 µM | 29.9 (≈ 8.01 µg/mL) | 29.9 (≈ 8.01 µg/mL) |
| CN(C)c1ccc(-c2nnc(-c3ccncc3)o2)cc1 | 30 µM | 30 (≈ 8 µg/mL) | 30 (≈ 8 µg/mL) |
| c1cc(-c2nnc(-c3ccncc3)o2)ccn1 | 35.7 µM | 35.7 (≈ 8.01 µg/mL) | 35.7 (≈ 8.01 µg/mL) |
| COc1cc(-c2nnc(-c3ccncc3)o2)cc(OC)c1OC | 28.2 µM | 28.2 (≈ 8.85 µg/mL) | 14.1 (≈ 4.42 µg/mL) |
| CO[C@H]1/C=C/O[C@@]2(C)Oc3c(C)c(O)c4c(O)c(c(/C=N/N5CCN(C)CC5)c(O)c4c3C2=O)NC(=O)/C(C)=C\C=C\[C@H](C)[C@H](O)[C@@H](C)[C@@H](O)[C@@H](C)[C@H](OC(C)=O)[C@@H]1C [RIFAMPIN] | 0.94 µM | 122 (≈ 100 µg/mL) | 3.79 (≈ 3.12 µg/mL) |
| ClCc1nnc(-c2ccncc2)o1 | 41 µM | 41 (≈ 8.03 µg/mL) | 41 (≈ 8.03 µg/mL) |
| CC[C@@H](CO)NCCN[C@@H](CC)CO [ETHAMBUTOL] |  |  | 78.3 (≈ 16 µg/mL) |
| O=[N+]([O-])c1ccccc1-c1nnc(-c2ccncc2)o1 | 29.9 µM | 29.9 (≈ 8.01 µg/mL) | 29.9 (≈ 8.01 µg/mL) |

Reference: ChEMBL document CHEMBL1143736, “Synthesis and antimycobacterial activity of 4-(5-substituted-1,3,4-oxadiazol-2-yl)pyridines” (Bioorg Med Chem, 2007)
